Active and inactive are the calls of the source. The calls are words filed in the database; no cut-off is given here.
Legend:
CAD [1] = assay: Inhibition of voltage-gated sodium channel in mouse CAD cells assessed as half-maximal voltage for steady state fast-inactivation at 10 uM by whole cell patch-clamp electrophysiology (reference value: -69.1 +/-3.6 mV); assay type: cell-based
Outline: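 CAD cells, whole-cell voltage clamp at room temperature. Prepulses from −120 to −10 mV in 10 mV steps for 500 ms, then a 0 mV, 20 ms test pulse. V1/2 from single-Boltzmann fits to individual cells, averaged (mean ± SEM). Compared with 0.1% DMSO by Student's t-test.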

Mus musculus [2] = assay: Anticonvulsant activity in ip dosed corneal kindled seizure mouse model measured after 0.25 hrs; assay type: functional
[3] = biological target: Sodium channel protein type 9 subunit alpha (Homo sapiens) (UniProt Q15858); assay: Frequency-dependent inhibition of human Nav1.7 expressed in HEK293 cells assessed as current amplitude at 10 uM by whole cell patch-clamp electrophysiology; assay type: cell-based
Sequence of Sodium channel protein type 9 subunit alpha (Homo sapiens) (Q15858 whole entry, looked up): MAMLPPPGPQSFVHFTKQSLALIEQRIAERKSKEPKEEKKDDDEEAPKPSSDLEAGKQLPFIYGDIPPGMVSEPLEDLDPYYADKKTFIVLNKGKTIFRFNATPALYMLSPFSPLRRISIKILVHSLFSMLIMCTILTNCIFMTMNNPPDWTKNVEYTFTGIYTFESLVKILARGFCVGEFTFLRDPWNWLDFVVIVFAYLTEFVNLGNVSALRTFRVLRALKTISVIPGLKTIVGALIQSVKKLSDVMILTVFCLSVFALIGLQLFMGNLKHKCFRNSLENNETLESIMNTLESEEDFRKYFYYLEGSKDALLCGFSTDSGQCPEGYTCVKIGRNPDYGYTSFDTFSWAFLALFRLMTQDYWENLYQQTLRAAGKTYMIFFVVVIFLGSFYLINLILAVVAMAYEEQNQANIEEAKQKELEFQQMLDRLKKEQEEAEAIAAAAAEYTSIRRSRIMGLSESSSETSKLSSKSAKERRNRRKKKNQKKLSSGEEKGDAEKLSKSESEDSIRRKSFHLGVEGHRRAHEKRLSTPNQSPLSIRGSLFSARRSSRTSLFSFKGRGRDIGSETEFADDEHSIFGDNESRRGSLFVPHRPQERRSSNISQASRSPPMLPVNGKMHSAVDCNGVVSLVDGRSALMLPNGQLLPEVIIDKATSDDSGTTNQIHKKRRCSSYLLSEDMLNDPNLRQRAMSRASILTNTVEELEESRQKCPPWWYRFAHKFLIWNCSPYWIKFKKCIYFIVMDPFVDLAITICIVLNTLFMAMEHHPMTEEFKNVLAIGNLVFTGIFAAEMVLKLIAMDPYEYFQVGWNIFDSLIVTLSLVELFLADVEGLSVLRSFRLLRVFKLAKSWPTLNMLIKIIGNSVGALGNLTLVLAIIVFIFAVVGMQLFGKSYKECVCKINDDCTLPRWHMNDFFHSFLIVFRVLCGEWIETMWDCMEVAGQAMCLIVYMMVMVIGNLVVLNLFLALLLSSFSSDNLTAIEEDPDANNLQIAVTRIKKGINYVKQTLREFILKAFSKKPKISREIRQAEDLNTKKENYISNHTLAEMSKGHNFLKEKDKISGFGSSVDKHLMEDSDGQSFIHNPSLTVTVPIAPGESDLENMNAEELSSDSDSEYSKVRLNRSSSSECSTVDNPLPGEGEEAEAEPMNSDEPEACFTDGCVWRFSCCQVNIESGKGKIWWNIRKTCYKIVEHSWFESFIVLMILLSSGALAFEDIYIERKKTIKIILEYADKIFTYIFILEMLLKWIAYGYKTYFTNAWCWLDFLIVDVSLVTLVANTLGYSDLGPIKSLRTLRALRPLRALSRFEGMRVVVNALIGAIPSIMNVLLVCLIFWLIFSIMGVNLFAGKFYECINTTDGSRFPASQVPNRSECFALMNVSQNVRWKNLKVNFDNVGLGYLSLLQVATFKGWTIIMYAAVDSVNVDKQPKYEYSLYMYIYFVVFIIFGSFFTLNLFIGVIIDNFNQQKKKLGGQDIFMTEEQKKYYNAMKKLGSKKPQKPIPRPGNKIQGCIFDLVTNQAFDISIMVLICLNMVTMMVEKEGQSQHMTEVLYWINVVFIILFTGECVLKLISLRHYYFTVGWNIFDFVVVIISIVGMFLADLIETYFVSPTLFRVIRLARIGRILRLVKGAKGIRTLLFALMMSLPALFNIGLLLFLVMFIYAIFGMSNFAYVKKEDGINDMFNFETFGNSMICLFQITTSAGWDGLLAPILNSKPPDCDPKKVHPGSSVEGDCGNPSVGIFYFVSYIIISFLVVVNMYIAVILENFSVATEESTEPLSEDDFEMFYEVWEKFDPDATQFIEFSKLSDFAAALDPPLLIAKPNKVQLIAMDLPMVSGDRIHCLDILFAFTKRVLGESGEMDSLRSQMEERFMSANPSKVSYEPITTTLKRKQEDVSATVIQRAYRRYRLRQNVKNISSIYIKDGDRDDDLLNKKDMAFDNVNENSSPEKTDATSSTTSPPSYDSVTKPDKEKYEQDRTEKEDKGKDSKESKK
Outline: (§1)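 Stable HEK293 lines expressing hNav1.1, rNav1.3, hNav1.7 or hNav1.5 were recorded by whole-cell voltage clamp at room temperature, with 10 μM compound versus 0.1% DMSO. A 30-pulse train was applied, and the read-out was the fraction of current remaining at the last pulse normalized to the first. Nav1.5 used hyperpolarized protocols.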

Rattus norvegicus [4] = assay: Bioavailability in Sprague-Dawley rat at 5 mg/kg, iv and 20 mg/kg, po; assay type: ADME, organism-based; settings: in vivo
Outline: (§2)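 Pharmacokinetics in Sprague-Dawley rats given a single iv dose of 5 mg/kg or an oral dose of 20 mg/kg.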

Cytochrome P450 2B6 = biological target: T1, Cytochrome P450 2B6 (Homo sapiens, UniProt P20813); assay: Inhibition of human CYP2B6 at 10 uM; assay type: ADME
T1 sequence (P20813 whole entry): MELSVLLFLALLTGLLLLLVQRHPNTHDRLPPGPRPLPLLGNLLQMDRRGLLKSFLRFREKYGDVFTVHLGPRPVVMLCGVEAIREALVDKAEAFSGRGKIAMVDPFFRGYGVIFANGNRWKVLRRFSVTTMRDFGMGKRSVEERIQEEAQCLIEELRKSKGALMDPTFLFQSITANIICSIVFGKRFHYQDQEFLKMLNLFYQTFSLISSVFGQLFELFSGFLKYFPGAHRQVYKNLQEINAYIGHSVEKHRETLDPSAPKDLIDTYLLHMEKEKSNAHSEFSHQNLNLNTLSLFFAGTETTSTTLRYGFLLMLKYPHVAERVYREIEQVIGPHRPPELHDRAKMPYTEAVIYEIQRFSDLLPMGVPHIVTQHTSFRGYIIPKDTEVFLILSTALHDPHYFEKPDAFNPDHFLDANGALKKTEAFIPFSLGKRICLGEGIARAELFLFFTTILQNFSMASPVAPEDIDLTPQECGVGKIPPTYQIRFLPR
Outline: (§3)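 Test compound at 10 μM against a human CYP450 panel (CYP1A2, 2B6, 2C8, 2C9, 2C19, 2D6, 3A4/5). Direct inhibition was measured, and time-dependent inhibition was measured after a 30-min preincubation.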

[5] = biological target: Sodium channel protein type 1 subunit alpha (Homo sapiens) (UniProt P35498); assay: Inhibition of human Nav1.1 expressed in HEK293 cells assessed as half-maximal voltage for steady state activation at 10 uM by whole cell patch-clamp electrophysiology (reference value: -24.69 +/-1.52 mV); assay type: cell-based
Cytochrome P450 1A2 = biological target: T2, Cytochrome P450 1A2 (Homo sapiens, UniProt P05177); assay: Inhibition of human CYP1A2 at 10 uM; assay type: ADME; outline: as §3
T2 sequence (P05177 whole entry): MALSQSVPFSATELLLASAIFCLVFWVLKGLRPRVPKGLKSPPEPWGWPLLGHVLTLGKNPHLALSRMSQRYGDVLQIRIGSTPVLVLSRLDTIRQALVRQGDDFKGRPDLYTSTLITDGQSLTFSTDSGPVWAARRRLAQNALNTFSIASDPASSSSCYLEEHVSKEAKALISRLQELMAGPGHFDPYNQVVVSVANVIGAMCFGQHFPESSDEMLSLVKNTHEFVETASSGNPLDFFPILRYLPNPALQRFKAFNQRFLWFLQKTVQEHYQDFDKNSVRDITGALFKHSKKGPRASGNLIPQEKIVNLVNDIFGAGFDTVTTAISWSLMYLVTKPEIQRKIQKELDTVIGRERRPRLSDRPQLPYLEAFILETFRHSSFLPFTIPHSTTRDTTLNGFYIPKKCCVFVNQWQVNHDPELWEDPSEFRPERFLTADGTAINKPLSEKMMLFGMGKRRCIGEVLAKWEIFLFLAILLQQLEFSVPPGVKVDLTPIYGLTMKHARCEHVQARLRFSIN

[6] = biological target: T3, Sodium channel protein type 5 subunit alpha (Homo sapiens, UniProt Q14524); assay: Inhibition of human Nav1.5 expressed in HEK293 cells assessed as half-maximal voltage for steady state activation at 10 uM by whole cell patch-clamp electrophysiology (reference value: -55.71 +/-3.81 mV); assay type: cell-based; settings: hek293, 10 µM
T3 sequence (Q14524 whole entry): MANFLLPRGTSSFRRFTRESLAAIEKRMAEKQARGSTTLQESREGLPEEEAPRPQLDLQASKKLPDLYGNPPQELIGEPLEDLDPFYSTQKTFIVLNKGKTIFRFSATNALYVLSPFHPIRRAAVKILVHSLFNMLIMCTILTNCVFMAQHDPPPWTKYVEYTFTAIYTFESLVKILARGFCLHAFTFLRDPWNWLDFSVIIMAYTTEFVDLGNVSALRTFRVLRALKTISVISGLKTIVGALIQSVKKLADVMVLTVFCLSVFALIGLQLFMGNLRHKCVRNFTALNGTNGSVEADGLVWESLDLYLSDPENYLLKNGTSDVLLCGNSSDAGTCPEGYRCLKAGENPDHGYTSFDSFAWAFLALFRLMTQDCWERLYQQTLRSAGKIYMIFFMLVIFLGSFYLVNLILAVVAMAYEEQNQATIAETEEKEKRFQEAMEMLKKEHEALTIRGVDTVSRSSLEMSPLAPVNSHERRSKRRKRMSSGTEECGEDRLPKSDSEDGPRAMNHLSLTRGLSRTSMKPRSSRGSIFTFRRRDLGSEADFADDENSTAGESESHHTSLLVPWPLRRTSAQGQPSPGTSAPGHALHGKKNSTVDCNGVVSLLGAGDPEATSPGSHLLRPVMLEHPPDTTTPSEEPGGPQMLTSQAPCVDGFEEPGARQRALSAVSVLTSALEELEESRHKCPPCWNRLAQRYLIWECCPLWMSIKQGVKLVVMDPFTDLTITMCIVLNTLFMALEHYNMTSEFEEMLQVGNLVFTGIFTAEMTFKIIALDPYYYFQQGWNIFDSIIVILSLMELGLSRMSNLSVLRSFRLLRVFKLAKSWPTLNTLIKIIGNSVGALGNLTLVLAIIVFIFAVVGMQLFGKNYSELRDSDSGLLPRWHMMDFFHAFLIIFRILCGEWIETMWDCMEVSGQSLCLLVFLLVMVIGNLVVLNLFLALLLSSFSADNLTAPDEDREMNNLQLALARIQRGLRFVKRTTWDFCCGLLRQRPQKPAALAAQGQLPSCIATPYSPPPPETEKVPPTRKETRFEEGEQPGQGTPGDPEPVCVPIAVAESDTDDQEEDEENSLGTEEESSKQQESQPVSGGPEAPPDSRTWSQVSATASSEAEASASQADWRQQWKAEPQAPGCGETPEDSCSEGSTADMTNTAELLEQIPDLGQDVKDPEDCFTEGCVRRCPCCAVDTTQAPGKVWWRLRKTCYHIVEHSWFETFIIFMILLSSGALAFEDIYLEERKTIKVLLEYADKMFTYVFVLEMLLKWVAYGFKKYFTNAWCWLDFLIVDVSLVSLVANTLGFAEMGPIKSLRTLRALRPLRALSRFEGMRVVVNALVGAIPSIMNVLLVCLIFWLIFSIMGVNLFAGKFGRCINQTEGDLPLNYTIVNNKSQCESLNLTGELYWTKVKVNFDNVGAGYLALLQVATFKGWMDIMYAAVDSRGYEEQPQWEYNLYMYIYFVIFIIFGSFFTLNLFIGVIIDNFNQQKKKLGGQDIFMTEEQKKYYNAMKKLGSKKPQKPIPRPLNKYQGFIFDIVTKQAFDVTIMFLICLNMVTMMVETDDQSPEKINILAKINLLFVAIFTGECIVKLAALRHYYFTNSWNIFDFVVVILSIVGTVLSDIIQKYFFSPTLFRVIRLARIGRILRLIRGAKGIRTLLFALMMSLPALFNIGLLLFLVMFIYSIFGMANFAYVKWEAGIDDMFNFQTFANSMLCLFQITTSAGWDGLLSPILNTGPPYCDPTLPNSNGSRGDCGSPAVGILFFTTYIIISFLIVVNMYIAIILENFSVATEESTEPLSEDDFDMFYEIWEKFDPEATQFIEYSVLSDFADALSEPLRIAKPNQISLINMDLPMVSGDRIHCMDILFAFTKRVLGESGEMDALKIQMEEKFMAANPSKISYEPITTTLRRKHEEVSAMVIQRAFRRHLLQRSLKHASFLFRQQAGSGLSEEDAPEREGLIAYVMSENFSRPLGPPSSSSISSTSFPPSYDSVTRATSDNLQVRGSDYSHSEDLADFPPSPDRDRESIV

[7] = Half life in Sprague-Dawley rat at 20 mg/kg, po; assay type: ADME, organism-based; settings: in vivo; outline: as §2
CAD [8] = assay: Inhibition of voltage-gated sodium channel in mouse CAD cells assessed as transition of channels to slow-inactivated state by whole cell patch-clamp electrophysiology; assay type: cell-based
Outline: (§4)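 CAD cells were grown in Ham's F12/DMEM with 10% FBS at 37 °C and 5% CO2, then recorded by whole-cell voltage clamp at room temperature. A concentration range of compound was tested versus 0.1% DMSO. Slow inactivation was measured at −50 and +20 mV, and IC50 was derived from concentration-response curves.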

Mus musculus [9] = assay: Anticonvulsant activity in ip dosed albino Carworth Farms No. 1 mouse measured at 0.25 hrs by 6Hz (32 mA) psychomotor seizure test; assay type: functional; settings: Carworth Farms No. 1, ip
Outline: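 Screened under the NIH anticonvulsant program in male albino Carworth Farms No. 1 mice (ip) and male albino Sprague-Dawley rats (ip or oral). Protection tested by maximal electroshock or 6 Hz (32 mA) psychomotor stimulation.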

[10] = Neurotoxicity in ip dosed albino Carworth Farms No. 1 mouse measured at 0.25 hrs by rotarod test; assay type: toxicity, organism-based; settings: in vivo
CAD [11] = assay: Effect on steady state activation of voltage-gated sodium channel in mouse CAD cells at 100 nM to 1 uM by whole cell patch-clamp electrophysiology; assay type: cell-based
Outline: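 CAD cells were recorded by whole-cell voltage clamp at room temperature with several compound concentrations versus 0.1% DMSO. Activation was assessed from conductance, G = I/(Vm − Vrev), versus command voltage. V1/2 and slope were taken from Boltzmann fits to individual recordings and averaged.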

[12] = biological target: T3, Sodium channel protein type 5 subunit alpha; assay: Frequency-dependent inhibition of human Nav1.5 expressed in HEK293 cells assessed as current amplitude at 10 uM by whole cell patch-clamp electrophysiology; assay type: cell-based; settings: hek293, 10 µM; outline: as §1
Rattus norvegicus [13] = organism: Rattus norvegicus; assay: Effect on steady state fast-inactivation of voltage-gated sodium channel in rat embryonic cortical neurons at 10 uM by whole cell patch-clamp electrophysiology
Outline: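 Rat embryonic day 19 cortical neurons, cultured 7–10 days, were whole-cell voltage-clamped at room temperature with 1–2 MΩ electrodes, with compound at 10 μM and 0.1% DMSO as control. Fast inactivation: 500 ms prepulses, then a test pulse. Activation: conductance G = I/(Vm − Vrev). V1/2 and k came from Boltzmann fits to individual cells, averaged (mean ± SEM), 5–7 cells per condition.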

[14] = Inhibition of voltage-gated sodium channel in mouse CAD cells assessed as transition of channels to slow-inactivated state measured at +20 mV by whole cell patch-clamp electrophysiology; assay type: cell-based; outline: as §4

COC[C@@H](NC(C)=O)C(=O)NCc1ccc(Oc2cccc(OC(F)(F)F)c2)cc1
V1/2 (CAD [1]): -84.6 mV
ED50 (Mus musculus [2]): 41 mg/kg
inhibition [3]: inactive
F (Rattus norvegicus [4]): 92%
inhibition (INH) (Cytochrome P450 2B6): Not Active
V1/2 [5]: -24.4 mV
inhibition (INH) (Cytochrome P450 1A2): Not Active
V1/2 [6]: -48.99 mV
half-life [7]: 4.63 h
inhibition (CAD [8]): Dose-dependent effect
ED50 (Mus musculus [9]): 15 mg/kg
TD50 at 0.25 h [10]: 40 mg/kg
Activity (CAD [11]): inactive
inhibition (INH) [12]: Not Active
Activity (Rattus norvegicus [13]): inactive
IC50 [14]: 640 nM
